Measurements as given in the RNAGym collection of RNA variant scans (doi:10.1038/s41586-018-0170-7).

B1: tRNA (parent)
chain: GUUCCGUUGGCGUAAUGGUAACGCGUCUCCCUCCUAAGGAGAAGACUGCGGGUUCGAGUCCCGUACGGAACG

Variants of: B1
Test: yeast fitness, log relative to wild type (ln ratio); higher = fitter; tRNA-Arg(CCU), competitive growth, 37 C, 1 M NaCl
How it was run: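 For each genotype, fitness is defined as the natural log of its generation number over the wild type's. The tRNA-Arg(CCU) variant library was on a HIS3 centromeric plasmid in BY4742 with the chromosomal gene removed, and pools were first grown 4 generations in SC-HIS at 30 °C and then ~6.5 generations (~26.5 h) in SC-HIS 1M NaCl at 37 °C. Generations were calculated from OD-scaled log2 output/input frequency, weighted by inverse variance across replicates, using counts from 125 bp paired-end Illumina sequencing.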

Row | Variant | yeast fitness (ln)
1 | G1A U2C G6U C27U A43C C66U A69G A70U C71U | -0.42
2 | G1A U2C G6U C46U C66A A69G A70G | -0.139
3 | G1A U2C C27U A43C C46U C66A A70G C71U | -0.16
4 | U2G G6A C46U A70G C71U | -0.144
5 | G1A C46U C66A A70U | -0.0792
6 | U2C A43C C66U A70G | -0.0636
7 | G1A A43C C71U | -0.0202
8 | G6U C27U C66U A69G | -0.276
9 | G1A U2C G6U C46U A69G A70G | -0.0666
10 | C27U A43C C46U C66U A69G A70G | -0.211
11 | U2C C27U A43C C66U A70U | -0.135
12 | U2C C46U C66U A70U | -0.2
13 | U2C G6U C66U A70G | -0.0259
14 | G1A G6U A43C A69G A70U C71U | -0.524
15 | U2G G6A C27U A70G C71U | -0.216
16 | G1A U2G A69G | -0.104
17 | C27U C66U A69G A70G C71U | -0.262
18 | G1A U2C G6A C27U A43C C46U A70G C71U | -0.149
19 | U2C G6U C27U A69G C71U | -0.22
20 | U2G G6A C46U C66U A69G A70U C71U | -0.385
21 | G1A U2G G6A A69G A70G C71U | -0.298
22 | G1A G6U C27U C46U A69G A70U C71U | -0.431
23 | G1A C27U A43C C46U C66U | -0.199

Row | Variant | yeast fitness (ln)
24 | C27U C66U A70U C71U | -0.276
25 | G1A G6U A43C C71U | -0.101
26 | G6A C27U C66U A69G A70G C71U | -0.256
27 | C27U A43C C66A A70G C71U | -0.234
28 | U2C G6U A70G | -0.0391
29 | G1A U2G C66U A69G C71U | -0.254
30 | U2C C66U | -0.207
31 | G1A G6A A43C C46U C66A C71U | -0.26
32 | U2C G6A C27U A69G A70U | -0.115
33 | G6U C66A A69G A70U | -0.291
34 | G1A U2C C27U A43C A70U C71U | -0.175
35 | G1A U2C G6U C27U C46U C66U A69G A70U | -0.222
36 | U2C A43C C66A A70G | -0.0552
37 | U2C G6A C46U C66U A70G C71U | -0.00476
38 | G6U C27U A43C C46U C66A C71U | -0.299
39 | U2G G6U A43C C46U C66A A70G C71U | -0.174
40 | U2G G6A A43C C46U C66A C71U | -0.153
41 | G1A U2C G6A C46U A69G A70G C71U | -0.0541
42 | G1A U2C A43C C46U C66U A70U C71U | -0.202
43 | U2G G6U A43C C46U A69G A70U C71U | -0.426
44 | U2C G6A C27U A43C C46U A70U | -0.0327
45 | U2G G6U A70U | -0.0383
